# Screens from PubChem BioAssay.
# An excerpt weighted towards active compounds, which were near 0.94% of everything screened.
# NPR2 activator: GC-B (human) receptor activation. P20594. activation, % at 10 µM. HEK293-GC-B cells, CNP EC30, cGMP TR-FRET; 0% at EC30 CNP, 100% saturating CNP. 370,000 compounds, 0.11% hits. AID 1920062;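 active means activation at 10 µM reaching about 35% in either raw or pattern-adjusted values, limit read from the data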
# Target sequence (P20594 whole entry, looked up): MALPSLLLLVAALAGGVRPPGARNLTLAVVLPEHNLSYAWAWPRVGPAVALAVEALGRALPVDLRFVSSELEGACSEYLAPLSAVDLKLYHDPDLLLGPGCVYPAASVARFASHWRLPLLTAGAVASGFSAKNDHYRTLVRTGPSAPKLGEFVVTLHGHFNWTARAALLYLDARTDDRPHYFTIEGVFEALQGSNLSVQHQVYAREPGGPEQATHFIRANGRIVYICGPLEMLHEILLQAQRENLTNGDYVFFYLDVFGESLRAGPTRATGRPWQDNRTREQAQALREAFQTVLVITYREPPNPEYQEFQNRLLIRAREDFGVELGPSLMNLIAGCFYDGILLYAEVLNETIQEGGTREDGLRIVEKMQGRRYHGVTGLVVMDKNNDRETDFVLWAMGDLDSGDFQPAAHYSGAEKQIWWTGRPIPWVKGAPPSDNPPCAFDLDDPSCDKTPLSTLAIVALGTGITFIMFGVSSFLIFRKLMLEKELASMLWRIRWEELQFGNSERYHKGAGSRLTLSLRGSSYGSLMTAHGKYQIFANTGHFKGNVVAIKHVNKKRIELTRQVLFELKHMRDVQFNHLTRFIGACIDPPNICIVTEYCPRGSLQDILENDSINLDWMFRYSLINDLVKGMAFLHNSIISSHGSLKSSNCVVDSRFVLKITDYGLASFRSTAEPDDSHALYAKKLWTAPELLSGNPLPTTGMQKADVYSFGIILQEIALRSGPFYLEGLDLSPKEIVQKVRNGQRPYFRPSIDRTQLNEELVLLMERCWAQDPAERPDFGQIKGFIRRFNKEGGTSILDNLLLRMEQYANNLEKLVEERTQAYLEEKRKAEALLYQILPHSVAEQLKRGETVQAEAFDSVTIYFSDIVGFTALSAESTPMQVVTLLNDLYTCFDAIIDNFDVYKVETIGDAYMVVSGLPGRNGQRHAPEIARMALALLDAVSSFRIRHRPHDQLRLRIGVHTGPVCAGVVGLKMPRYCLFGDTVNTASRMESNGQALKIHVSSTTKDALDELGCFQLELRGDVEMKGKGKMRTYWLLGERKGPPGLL
# Arrestin-AP2 inh: human beta-arrestin and AP2 interaction inhibition; FITC-arrestin peptide / GST-AP2 beads, flow cytometry; AP2 beta2 appendage carries R879A mutation; inhibition, % at 10 µM; 340,000 compounds, 0.31% hits;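 active means inhibition above a set limit, near 3 SD of compounds lacking own fluorescence, cut at about 54% in these data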;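 further: plate controls were DMSO wells for no effect and 5 µM unlabelled arrestin peptide for full effect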
#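 Test system: GST-tagged AP2 beta2-adaptin appendage (R879A) on 4 µm glutathione beads; also added: fluorescein-tagged arrestin peptide at 50 nM final; timing: 12 min plus 1 h, RT; signal: flow cytometry, FL1 (488/535 nm); read-out: percent drop in bead-associated FITC signal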
# GC-A act: GC-A (human) enzyme activation. 370,000 compounds, 0.14% hits. HEK293 GC-A cells, cGMP TR-FRET, EC30 ANP; 0% at EC30 ANP, 100% saturating ANP. activation, % at 10 µM. P16066. AID 1671463; in the data active means activation above about 40%
# GalR3 antag: antagonists of human GalR3. O60755. HEK293 GalR3-CNG cAMP membrane potential fluorescence; galR3 body fused to GalR1 C-terminus. inhibition, % at 3 µM. 360,000 compounds, 0.44% hits. AID 651719;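 active means inhibition above the screen-wide average plus 3 SD, cut at about 13% in these data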;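 further: forskolin and galanin both at EC90 stimulate the cells; cAMP rise reported by CNG channel membrane potential dye signal; 0% = forskolin plus galanin with DMSO and 100% = forskolin alone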
# Starred values were filed as active, the others as inactive; x = not tested or not shown.
SMILES,NPR2 activator,Arrestin-AP2 inh,GC-A act,GalR3 antag
COc1ccc(Cn2c(C)nc3c(c2=O)c2nc4ccccc4nc2n3Cc2ccco2)cc1,28,8,28,-2
N#C/C(C(=O)Nc1ccc(Cl)cc1)=C(/S)Nc1ccccc1,34,-41,58*,-8
COc1ccccc1NS(=O)(=O)c1ccc(C(=O)NCC2(N(C)C)CCCCC2)cc1,0,-5,1,-7
CCOC(=O)Cc1cc(=O)n2[nH]c(C)c(-c3ccc(OC)cc3)c2n1,51*,35,49*,8
COc1cc(OC)c(OC)cc1CNC(=O)c1cccc(S(=O)(=O)N2CCc3ccccc3C2)c1,-1,-10,2,14*
Cc1ccccc1CN1CCCCC(NC(=O)c2ccccc2C(F)(F)F)C1=O (centres undefined),6,x,4,x
COc1cc(OC)c(NC(=O)NNC(=O)C(=O)NC2CC2)cc1Cl,7,x,1,-3
C[C@@H]1CCCN1c1cccc2c1S(=O)(=O)N1CC[C@H](C1)O2,0,x,1,x
COC(=O)[C@]12C[C@H](CC(=O)NCCC(C)C)C(=O)N(CCC3=CCCCC3)C1=C[C@H](COCc1ccccc1)O[C@@H]2C,1,x,-4,-9
O=C(NCc1ccccc1)N1CCC(c2nc3ccc(Cl)cc3[nH]2)CC1,-7,x,-5,x
N#Cc1c(C#N)c(SSc2c(C#N)c(C#N)c(N)n2-c2ccccc2)n(-c2ccccc2)c1N,55*,5,-8,-3
CCCCOc1ccc(/C=c2\sc3ncnn3c2=O)cc1,-5,7,67*,1
CCOc1ccc(NS(=O)(=O)c2ccc(NS(C)(=O)=O)cc2)cc1,-10,-1,2,0
CCOC(=O)Cn1ccc(NC(=O)COc2ccc(F)cc2)n1,-1,18,17,-7
N#Cc1c(N)[nH]c(=S)c(C#N)c1-c1ccccc1,3,5,18,51*
O=C(C=P(c1ccccc1)(c1ccccc1)c1ccccc1)c1ccccc1-c1ccccc1C(=O)C=P(c1ccccc1)(c1ccccc1)c1ccccc1,3,14,-1,33*
COCCn1c(SCC(=O)Nc2cc(C)on2)nc2c([nH]c3ccccc32)c1=O,-2,x,50*,-7
CCOC(=O)Cn1ccc(NC(=O)c2ccc(F)cc2)n1,-10,-4,50*,-5
CC(C)C[C@H]1COc2c(Cl)cccc2S(=O)(=O)N1Cc1cccc(Cl)c1,-4,x,-4,-7
O=C1C=CC(=O)N1CCCCCCN1C(=O)C=CC1=O,36*,x,29,-2
COCCNC(=O)/C(C#N)=C/c1cccc(/C=C(\C#N)C(=O)NCCOC)c1,25,-6,42*,1
CC(=O)NC12CC3CC(C1)CC(C(=O)Nc1nc4ccc(F)cc4s1)(C3)C2,-1,3,43*,-1
Cc1nn(Cc2ccc(F)cc2)c2sc(C(=O)Nc3ccc(N4CCOCC4)cc3N3CCOCC3)cc12,40*,-3,32,-4
O=C(CS(=O)(=O)c1cn(CC(=O)N2CCOCC2)c2ccccc12)Nc1ccccc1,0,-5,0,-3
O=C(Cn1nnc(-c2ccc(F)cc2)n1)OCC(=O)c1ccccc1,-3,9,49*,-7
SMILES,NPR2 activator,Arrestin-AP2 inh,GC-A act,GalR3 antag
COC(=O)c1cc2c(c3c4cc(OC)ccc4n(S(=O)(=O)c4ccc(C)cc4)c13)C(=O)N(C)C2,4,x,-1,-6
COc1ccc(Oc2c(-c3ccc(O)cc3O)n[nH]c2C)cc1,1,-1,44*,7
Cn1c(N)c(C(=O)Nc2cccc(Cl)c2)c(=O)n(C)c1=O,-6,5,47*,-4
O=[N+]([O-])c1c(Nc2ccccn2)cc(Cl)c2nonc12,43*,26,50*,-4
O=S1(=O)c2ccc(N3CCSCC3)cc2Oc2ccccc2CN1Cc1cn(Cc2ccccc2C(F)(F)F)nn1,3,x,4,x
O=C(NCCc1c[nH]c2ccccc12)c1ccc2c(c1)ncn2C1CCCCC1,2,x,1,x
O=C(N[C@H](C(=O)N1CCC[C@H]1C(=O)NCCc1ccccc1Cl)C1CCCCC1)C1CC1,0,x,1,-2
CCc1ccccc1NC(=O)Nc1ccc(F)cc1,0,14,1,-6
CC(=O)OCCNc1cc(N2CCN(C)CC2)c2noc3c2c1C(=O)c1ccccc1-3,-28,19,-21,1
Cc1cccc(OC(=O)c2sc(Cl)nc2C)c1,6,-2,56*,-5
CC[C@H](NC(=O)[C@H]1O[C@@H](n2cnc3c(=O)[nH]c(N)nc32)[C@H](O)[C@@H]1O)c1ccccc1,13,x,12,-4
O=C(Nc1nc2c(F)cc(F)cc2s1)C1CC1,-2,16,67*,x
N=C1C(c2nc3ccccc3s2)=C(O)CN1C1CCCCC1,-6,8,54*,-2
O=C(NCc1ccc(Cl)cc1)C1CCCN(c2ncccn2)C1 (centres undefined),6,x,5,x
Cc1ccc(C(C)C)c(OCc2ccc(C(=O)N/N=C/c3ccc(O)cc3O)cc2)c1,-2,1,-10,23*
FC(F)(F)c1cc(Cl)c2nc(-c3ccco3)c(Cc3ccccc3C(F)(F)F)n2c1,0,x,7,21*
Cc1cc(NC(C)c2ccccc2)n2ncc(-c3ccccc3)c2n1 (centres undefined),-6,-29,50*,-10
COc1cc(OC)cc(C(=O)NCC(=O)NCCN2C(=O)S/C(=C\c3ccccc3Cl)C2=O)c1,-18,1,-13,-5
COC(=O)C(C(=O)OC)c1ccc(-n2cccc2)cc1,2,56*,11,3
CCCCn1cnc2c(c1=O)c1nc3ccccc3nc1n2Cc1ccc2c(c1)OCO2,52*,6,52*,9
O=c1ccc2cc3c([nH]c4ccc(Br)cc43)oc-2c1O,-15,72*,32,-1
CCn1ncc(C2=NOC(C(=O)NCc3ccc(OC)cc3)C2)c1C (centres undefined),-1,4,0,-4
Cc1cc(-c2cccs2)c(C#N)c(=S)[nH]1,6,41,40*,2
O=C(Nc1ccc(F)cc1)OCc1cn(Cc2ccc(F)c(F)c2)nn1,-1,x,0,x
CCOc1cccc(C2C(C(=O)c3ccc(C)o3)=C(O)C(=O)N2c2nnc(C)s2)c1 (centres undefined),-3,-4,3,-3
CC(c1cc(F)ccc1O)c1c[nH]c2ccccc12 (centres undefined),-15,x,5,x
N#CCCn1cc(/C=C(\C#N)c2nc3ccccc3s2)c(-c2ccc(F)cc2)n1,62*,1,-1,-4
COC(=O)CCC/C=C1/SCC(NC(=O)c2ccccc2)C1=O (centres undefined),1,-9,1,13*
CC(=O)NC1CCCCN(C(C)C)C1=O (centres undefined),8,x,6,x
CCN(Cc1ccccc1)C(=O)C1CCCN(c2ncccn2)C1 (centres undefined),-2,x,-1,x
